The test system of data set [1] is CNE-2. The experiment in a line: Induction of apoptosis in human CNE-2 cells assessed as necrosis cells level at 50 nM incubated for 12 hrs by Annexin-V/FITC staining based FACS analysis (reference value: 1.45%). In kind it is cell-based. The settings on record: cne-2, 12 h, 0.05 µM. Background: In flow cytometry, cells or beads pass a laser one at a time.
The test system of data set [2] is CNE-2. The experiment in a line: Induction of apoptosis in human CNE-2 cells overexpressing HSP90 assessed as necrosis cells level at 70 nM incubated for 12 hrs by Annexin-V/FITC staining based FACS analysis (reference value: 1.49%). It is filed as cell-based. Conditions: cne-2, 12 h, 0.07 µM.
Data set [3] is described as follows: Oral bioavailability in Kunming mouse at 2 mg/kg measured up to 6 hrs by HPLC analysis. It is filed as ADME, organism-based. Conditions: in vivo. Put shortly: (§1)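 Male Kunming mice, 9–11 weeks old, about 23 g, four per group, were given a single 2 mg/kg dose intravenously or orally. Blood was sampled at 0, 10, 15, 30 min and 1, 2, 4, 6 h. For each sample, 40 μL plasma was deproteinized with 200 μL acetonitrile and centrifuged 10 min at 12 000 rpm before analysis.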

In data set [4] the test system is CNE-2. Description: Induction of apoptosis in human CNE-2 cells overexpressing HSP90 assessed as late apoptosis cells level at 70 nM incubated for 12 hrs by Annexin-V/FITC staining based FACS analysis (reference value: 2.18%). It is filed as cell-based. The settings on record: cne-2, 12 h, 0.07 µM.
Data set [5] concerns CNE-2. Description: Induction of apoptosis in human CNE-2 cells assessed as necrosis cells level at 70 nM incubated for 12 hrs by Annexin-V/FITC staining based FACS analysis (reference value: 1.49%). In kind it is cell-based. Conditions: cne-2, 12 h, 0.07 µM.
For data set [6], the system named is CNE-2. Description: Induction of apoptosis in human CNE-2 cells assessed as Bcl-XL degradation at 20 to 500 nM incubated for 24 hrs by immunoblot analysis. It is filed as functional, cell-based. The settings on record: dose 20-500 nM. Put shortly: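 CNE2 cells (RPMI 1640, 10% FBS, 37 °C, 5% CO₂) were incubated with inhibitor for 24 h, then lysed in RIPA buffer on ice for 30 min. Lysates were run on 8–12% SDS-PAGE and transferred to PVDF. Membranes were blocked with 5% milk and probed with primary antibodies overnight, then HRP secondaries. Detection was by chemiluminescence with actin as loading control.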
(In general: In western blotting, separated proteins are transferred to a membrane and probed.)

The subject of data set [7] is CNE-2. The experiment in a line: Antitumor activity against human CNE-2 cells xenografted in nu/nu mouse assessed as induction of tumor size shrinkage at 1 mg/kg, ip for 32 days. In kind it is functional, organism-based. Conditions: time 32.0 day. (Xenograft models place foreign cells or tissue in a host animal.)
Data set [8] relates to CNE-2. The experiment in a line: Induction of apoptosis in human CNE-2 cells assessed as late apoptosis cells level at 50 nM incubated for 12 hrs by Annexin-V/FITC staining based FACS analysis (reference value: 1.45%). It is filed as cell-based. The settings on record: cne-2, 12 h, 0.05 µM.
Data set [9] deals with T1, Heat shock protein HSP 90-alpha (Homo sapiens, UniProt P07900). Description: Inhibition of HSP90-alpha in human CNE-2 cells assessed as reduction in PKB protein levels at 70 nM incubated for 24 hrs in presence of HSP90-beta siRNA by immunoblot analysis. It is filed as cell-based.
The subject of data set [10] is CNE-2. The experiment in a line: Induction of apoptosis in human CNE-2 cells assessed as late apoptosis cells level at 200 nM incubated for 12 hrs by Annexin-V/FITC staining based FACS analysis (reference value: 1.45%). It is filed as cell-based. Conditions: cne-2, 12 h, 0.2 µM.
In data set [11] the test system is CNE-2. Description: Induction of apoptosis in human CNE-2 cells assessed as necrosis cells level at 500 nM incubated for 12 hrs by Annexin-V/FITC staining based FACS analysis (reference value: 1.45%). Conditions: cne-2, 12 h, 0.5 µM. It is filed as cell-based.
The test system of data set [12] is CNE-2. Description: Antitumor activity against human CNE-2 cells xenografted in nu/nu mouse assessed as inhibition of tumor growth at 1 mg/kg, po for 32 days. In kind it is functional, organism-based. Conditions: time 32.0 day.
Data set [13] concerns CNE-2. Description: Induction of apoptosis in human CNE-2 cells assessed as early apoptosis cells level at 20 nM incubated for 12 hrs by Annexin-V/FITC staining based FACS analysis (reference value: 1.45%). The settings on record: cne-2, 12 h, 0.02 µM. It is filed as cell-based.
Data set [14] deals with CNE-2. The experiment in a line: Induction of apoptosis in human CNE-2 cells assessed as early apoptosis cells level at 200 nM incubated for 12 hrs by Annexin-V/FITC staining based FACS analysis (reference value: 1.45%). It is filed as cell-based. Conditions: cne-2, 12 h, 0.2 µM.
Data set [15] concerns CNE-2. Description: Induction of apoptosis in human CNE-2 cells assessed as viable cells level at 500 nM incubated for 12 hrs by Annexin-V/FITC staining based FACS analysis (reference value: 96.7%). In kind it is cell-based. Conditions: read-out: Activity. A digest of the protocol:
(§2)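 CNE2 cells (RPMI 1640 with 10% FBS) were seeded at 5 × 10⁴ cells per well. After 24 h they were treated with compound in 0.05% DMSO for 12 h. Cells were then washed twice with PBS, pelleted, and stained in binding buffer with Annexin V-FITC and PI for flow cytometry.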

Data set [16] addresses T1, Heat shock protein HSP 90-alpha. The experiment in a line: Inhibition of HSP90-alpha (unknown origin) expressed in Escherichia coli BL21 assessed as reduction in ATPase activity in presence of PEP, NADH and ATP by pyruvate kinase/lactic dehydrogenase based coupled enzyme assay.
The test system of data set [17] is CNE-2. The experiment in a line: Induction of apoptosis in human CNE-2 cells assessed as viable cells level at 200 nM incubated for 12 hrs by Annexin-V/FITC staining based FACS analysis (reference value: 96.7%). In kind it is cell-based. The settings on record: read-out: Activity. Put shortly:
as §2

Data set [18] can be described thus: Half life in Kunming mouse at 2 mg/kg, iv measured up to 6 hrs by HPLC analysis. The settings on record: in vivo. It is filed as ADME, organism-based. Put shortly: as §1
Data set [19] deals with CNE-2. The experiment in a line: Induction of apoptosis in human CNE-2 cells assessed as Bcl-XL degradation at 70 nM incubated for 24 hrs in presence of HSP90-alpha siRNA by immunoblot analysis. It is filed as functional, cell-based. A digest of the protocol: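 CNE2 cells were transiently transfected with Hsp90 siRNA (siHsp90-1 or siHsp90-2) at 150 nM final using Lipofectamine 2000. They were then incubated with inhibitor for 24 h and immunoblotted: RIPA lysis, 8–12% SDS-PAGE, PVDF, overnight primary antibodies, HRP secondaries, chemiluminescence, actin as loading control.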

Data set [20] deals with CNE-2. The experiment in a line: Induction of apoptosis in human CNE-2 cells assessed as necrosis cells level at 200 nM incubated for 12 hrs by Annexin-V/FITC staining based FACS analysis (reference value: 1.45%). In kind it is cell-based. The settings on record: cne-2, 12 h, 0.2 µM.
Data set [21] concerns CNE-2. Description: Induction of apoptosis in human CNE-2 cells assessed as late apoptosis cells level at 70 nM incubated for 12 hrs by Annexin-V/FITC staining based FACS analysis (reference value: 2.18%). In kind it is cell-based. Conditions: cne-2, 12 h, 0.07 µM.
The test system of data set [22] is CNE-2. The experiment in a line: Induction of apoptosis in human CNE-2 cells assessed as late apoptosis cells level at 20 nM incubated for 12 hrs by Annexin-V/FITC staining based FACS analysis (reference value: 1.45%). In kind it is cell-based. The settings on record: cne-2, 12 h, 0.02 µM.
Data set [23] in a line: Binding affinity to HSP90-alpha L107G mutant (unknown origin) expressed in Escherichia coli BL21 by SPR assay. Set-up: species or system Homo sapiens. A digest of the protocol:
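SPR on a Biacore T200 at 25 °C with running buffer PBST (PBS pH 7.4, 0.005% Tween-20). Protein at 20 μg/mL in 10 mM sodium acetate pH 5.0 was immobilized on a CM5 chip, which was equilibrated overnight in PBST. Inhibitor serially diluted from 10 μM was injected at 30 μL/min with 120 s contact and 120 s dissociation.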

For data set [24], the system named is CNE-2. Description: Induction of apoptosis in human CNE-2 cells assessed as early apoptosis cells level at 100 nM incubated for 12 hrs by Annexin-V/FITC staining based FACS analysis (reference value: 1.45%). It is filed as cell-based. Conditions: cne-2, 12 h, 0.1 µM.

Calls of active or inactive are those of the source. No cut-off for these calls is given here.

For the compound `CC(C)(C)c1ccc(Cn2cc(-c3cc(O)c(O)c(O)c3)nn2)cc1`, the Activity in the data set on CNE-2 [1] was 0.37%; with CNE-2 [2] it was 0.64%; in the data set with CNE-2 [4] it was 1.28%; in the data set with CNE-2 [5], 1.2%; with CNE-2 [8], 15.3%; with CNE-2 [10], 11.6%. In addition, the Activity in the data set with CNE-2 [11] worked out at 0.96%; in the data set with CNE-2 [13], 4.08%; in the data set on CNE-2 [14], 13%; with CNE-2 [20], 0.3%; in the data set on CNE-2 [21] it was 9.56%; with CNE-2 [22], 2.19%. Also, in the data set on CNE-2 [24], the Activity turned out to be 6.22%. For the same compound, the bioavailability (usually the share of a dose that reaches the circulation, judged against a reference dose that is usually intravenous) in data set [3] was 12%. In addition, the outcome in the data set with CNE-2 [6] and in the data set with CNE-2 [7] was Active. Further, the inhibition entry in [9] was “inactive”. Also, the TGI result in the data set on CNE-2 [12] was “Active”. The viability at 0.5 µM in the data set on CNE-2 [15] is 32%. In addition, the IC50 (usually the point on the concentration scale where inhibition reaches its midpoint) in data set [16] is 0.16 µM. The viability at 0.2 µM with CNE-2 [17] worked out at 75.1%. In addition, the half-life (usually how long it takes for the measured level to halve) in [18] is 1.1 h. In addition, the outcome in the data set with CNE-2 [19] was inactive. Also, the Kd (usually the constant that tells how readily two partners part at equilibrium) in data set [23] stood at 29.1 µM.

These data come from ChEMBL document CHEMBL4706684, “Discovering High Potent Hsp90 Inhibitors as Antinasopharyngeal Carcinoma Agents through Fragment Assembling Approach” (J Med Chem, 2021).
